Results from different studies.
Each line is one published result; the experiments were not run side by side.
Target: Rhodopsin kinase GRK7 (GRK7, Homo sapiens, UniProt Q8WTQ7)
Residues used in one study (Q8WTQ7 1-553): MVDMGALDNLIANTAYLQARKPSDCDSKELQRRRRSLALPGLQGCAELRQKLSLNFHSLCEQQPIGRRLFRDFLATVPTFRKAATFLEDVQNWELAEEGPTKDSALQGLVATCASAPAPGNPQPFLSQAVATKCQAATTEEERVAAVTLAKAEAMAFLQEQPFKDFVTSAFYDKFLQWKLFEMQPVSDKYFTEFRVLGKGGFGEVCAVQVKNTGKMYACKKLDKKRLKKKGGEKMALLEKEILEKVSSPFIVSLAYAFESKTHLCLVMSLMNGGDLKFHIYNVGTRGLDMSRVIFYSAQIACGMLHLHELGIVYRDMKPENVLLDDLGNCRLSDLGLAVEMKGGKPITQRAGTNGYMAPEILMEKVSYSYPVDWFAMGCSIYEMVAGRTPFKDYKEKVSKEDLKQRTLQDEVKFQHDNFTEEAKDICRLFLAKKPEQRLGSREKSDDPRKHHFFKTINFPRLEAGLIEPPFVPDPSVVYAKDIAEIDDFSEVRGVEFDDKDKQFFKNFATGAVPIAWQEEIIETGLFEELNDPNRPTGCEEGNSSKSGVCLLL

Compound | effect on | mode | method | tested at | endpoint | value
Cc1c(NC(=O)c2cc(C(N)=O)nc3cc(F)ccc23)c(C(F)(F)F)nn1Cc1ccc(C#N)cc1 | cell-free assay | – | competition with immobilised ligand | 1 µM | remaining binding | 75%
Nc1ncnc2occ(-c3ccc(NC(=O)Nc4cc(C(F)(F)F)ccc4F)cc3)c12 | cell-free assay | inhibitor | – | 20 µM | remaining signal | 77%
O=C(Nc1cnn(-c2csc(C(=O)NC3COC3)c2)c1)Nc1c(F)cccc1Cl | enzyme activity | inhibitor | – | 5 µM | remaining activity | 94%
CC1=C(C#N)C(c2ccc3c(c2)c(NC(=O)c2ccccc2C)nn3C)C(C#N)=C(C)N1 | cell-free assay | – | competition with immobilised ligand | 1 µM | remaining binding | 70%
COc1cc2ncnc(Nc3ccc(Oc4ccccc4)c(C)c3C)c2cc1OC | enzyme activity | inhibitor | – | 1 µM | inhibition | 0%
Cc1cnc(NC2CCOCC2)nc1-n1cnc(C(=O)NC(CN)c2cc(F)cc(Cl)c2)c1 (stereo not drawn) | enzyme activity | inhibitor | radiometric | 1 µM | remaining activity | 85%
CCN(CC)c1ccc(C2=NNC(=O)CC2C)cc1[N+](=O)[O-] (stereo not drawn) | enzyme activity | inhibitor | – | 10 µM | remaining activity | 100%
CCCOc1ccc([C@H]2[C@H](C(=O)O)[C@@H](c3ccc4c(c3)OCO4)CN2CC(=O)Nc2c(CC)cccc2CC)cc1 | cell-free assay | – | competition with immobilised ligand | 1 µM | remaining binding | 100%
COc1cc2c(N3CCN(C(=O)Nc4ccc(OC(C)C)cc4)CC3)ncnc2cc1OCCCN1CCCCC1 | cell-free assay | – | – | 0.5 µM | remaining signal | 104%
CCCS(=O)(=O)Nc1ccc(F)c(C(=O)c2c[nH]c3ncc(-c4ccc(Cl)cc4)cc23)c1F | enzyme activity | inhibitor | – | 1 µM | inhibition | < 10%
Cc1ccc(NC(=O)c2ccc(C)c(C(F)(F)F)c2)cc1C#Cc1nn(C2CCC(O)CC2)c2ncnc(N)c12 (stereo not drawn) | cell-free assay | – | – | 10 µM | remaining signal | 101%
Cc1ccc(C(=O)NCc2ccsc2)cc1C#Cc1cn(C(C)C)c2ncnc(N)c12 | enzyme activity | inhibitor | – | 1 µM | activity vs control | 100%
CC(C)(C)c1nc(-c2cccc(NS(=O)(=O)c3c(F)cccc3F)c2F)c(-c2ccnc(N)n2)s1 | enzyme activity | inhibitor | radiometric | 1 µM | remaining activity | 76%
CO[C@@H](C)c1c(Nc2ccc([C@H](N(C)C(=O)C3CCS(=O)(=O)CC3)C(F)(F)F)cc2)cnc2cc(Cl)nn12 | cell-free assay | – | competition with immobilised ligand | 1 µM | remaining binding | 100%
O=C(Nc1cnn(-c2csc(C(=O)NC3COC3)c2)c1)Nc1ccccc1Cl | enzyme activity | inhibitor | – | 5 µM | remaining activity | 96.4%
C#Cc1cccc(Nc2ncnc3cc(OCCOC)c(OCCOC)cc23)c1 | cell-free assay | – | – | 0.5 µM | remaining signal | 98.3%
O=C(O)[C@@H]1[C@@H](Cn2nnc3ccccc3c2=O)CC[C@H]1C(=O)c1ccc(OCCC2CCOCC2)cc1 | cell-free assay | – | competition with immobilised ligand | 1 µM | remaining binding | 100%
CCCOc1ccc(OC)c(F)c1C(=O)c1ccc(C(=O)N[C@@H]2CNC[C@H]2NC(=O)c2ccc3[nH]ncc3c2)cc1 | enzyme activity | inhibitor | – | 10 µM | remaining activity | 107%
